# ChEMBL document CHEMBL4680136, “Synthesis and antitumor activities investigation of a C-nucleoside analogue of ribavirin” (Eur J Med Chem, 2020)
# Tests used:
# MDA-MB-435 [1] = test: Antiproliferative activity against human MDA-MB-435 cells assessed as reduction in cell growth at 100 uM incubated for 72 hrs by MTT assay relative to control; type: functional
# SNB-75 [2] = test: Antiproliferative activity against human SNB-75 cells assessed as reduction in cell growth at 100 uM incubated for 72 hrs by MTT assay relative to control; type: functional
# Huh-7 [3] = test: Antiproliferative activity against human HuH-7 cells assessed as reduction in cell growth incubated for 72 hrs by MTT assay; type: functional, cell-based; settings: Huh-7, 72 h
# IGROV-1 [4] = test: Antiproliferative activity against human IGROV-1 cells assessed as reduction in cell growth incubated for 7 days by trypan blue exclusion assay; type: functional, cell-based; settings: IGROV-1, 168 h
# In short: (§1)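 Ovarian lines grown in RPMI-1640 glutaMAX with 10% FBS, 5% CO2, 37°C. Cells seeded at 20 000 cells/well in 24-well plates and exposed to 0, 1, 10, 20, 30 or 50 μg/mL for 7 days. Viable cells were counted daily by trypan blue exclusion. At least three independent experiments in triplicate; mean ± standard deviation.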
# C6 [5] = test: Antiproliferative activity against rat C6 cells assessed as reduction in cell growth at 100 uM incubated for 72 hrs by MTT assay relative to control; type: functional
# A-431 [6] = test: Antiproliferative activity against human A-431 cells assessed as reduction in cell growth incubated for 72 hrs by MTT assay; type: functional, cell-based; settings: A-431, 72 h
# Caco-2 [7] = test: Antiproliferative activity against human CaCo-2 cells assessed as reduction in cell growth at 100 uM incubated for 72 hrs by MTT assay relative to control; type: functional
# Caco-2 [8] = test: Antiproliferative activity against human CaCo-2 cells assessed as reduction in cell growth incubated for 72 hrs by MTT assay; type: functional, cell-based; settings: Caco-2, 72 h
# B16-F10 [9] = test: Antiproliferative activity against mouse B16-F10 cells assessed as reduction in cell growth at 100 uM incubated for 72 hrs by MTT assay relative to control; type: functional
# MDA-MB-231 [10] = test: Antiproliferative activity against human MDA-MB-231 cells assessed as reduction in cell growth at 100 uM incubated for 72 hrs by MTT assay relative to control; type: functional
# IGROV-1 [11] = test: Antiproliferative activity against human IGROV-1 cells assessed as reduction in cell growth incubated for 3 days by trypan blue exclusion assay; type: functional, cell-based; settings: IGROV-1, 72 h; in short: as §1
# DU-145 [12] = test: Antiproliferative activity against human DU-145 cells assessed as reduction in cell growth incubated for 72 hrs by MTT assay; type: functional, cell-based; settings: DU-145, 72 h
# DU-145 [13] = test: Antiproliferative activity against human DU-145 cells assessed as reduction in cell growth at 100 uM incubated for 72 hrs by MTT assay relative to control; type: functional
# SK-OV-3 [14] = test: Antiproliferative activity against human SK-OV-3 cells assessed as reduction in cell growth incubated for 7 days by trypan blue exclusion assay; type: functional, cell-based; settings: SK-OV-3, 168 h; in short: as §1
# Huh-7 [15] = test: Antiproliferative activity against human HuH-7 cells assessed as reduction in cell growth at 100 uM incubated for 72 hrs by MTT assay relative to control; type: functional
# SNB-75 [16] = test: Antiproliferative activity against human SNB-75 cells assessed as reduction in cell growth incubated for 72 hrs by MTT assay; type: functional, cell-based; settings: SNB-75, 72 h
# SK-OV-3 [17] = test: Antiproliferative activity against human SK-OV-3 cells assessed as reduction in cell growth incubated for 4 days by trypan blue exclusion assay; type: functional, cell-based; settings: SK-OV-3, 96 h; in short: as §1
# A-431 [18] = test: Antiproliferative activity against human A-431 cells assessed as reduction in cell growth at 100 uM incubated for 72 hrs by MTT assay relative to control; type: functional
# MDA-MB-231 [19] = test: Antiproliferative activity against human MDA-MB-231 cells assessed as reduction in cell growth incubated for 72 hrs by MTT assay; type: functional, cell-based; settings: MDA-MB-231, 72 h
# IGROV-1 [20] = test: Antiproliferative activity against human IGROV-1 cells assessed as reduction in cell growth incubated for 4 days by trypan blue exclusion assay; type: functional, cell-based; settings: IGROV-1, 96 h; in short: as §1
# [21] = Cytotoxicity against human MET5A cells assessed as effect on cell morphology at 20 ug/ml measured upto 7 days by laser scanning confocal microscopy; type: cell-based; settings: 168 h, time <=7 day, dose 20 µg/ml
# In short: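 Healthy mesothelial MeT-5A cells, treated or untreated, were followed over days 1, 3 and 7. Actin cytoskeleton was stained by immunofluorescence (green) and nuclei with DAPI. Morphology was examined by laser scanning confocal microscopy.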
# C6 [22] = test: Antiproliferative activity against rat C6 cells assessed as reduction in cell growth incubated for 72 hrs by MTT assay; type: functional, cell-based; settings: C6, 72 h
# B16-F10 [23] = test: Antiproliferative activity against mouse B16-F10 cells assessed as reduction in cell growth incubated for 72 hrs by MTT assay; type: functional, cell-based; settings: B16-F10, 72 h
# MDA-MB-435 [24] = test: Antiproliferative activity against human MDA-MB-435 cells assessed as reduction in cell growth incubated for 72 hrs by MTT assay; type: functional, cell-based; settings: MDA-MB-435, 72 h
# SK-OV-3 [25] = test: Antiproliferative activity against human SK-OV-3 cells assessed as reduction in cell growth incubated for 3 days by trypan blue exclusion assay; type: functional, cell-based; settings: SK-OV-3, 72 h; in short: as §1
# [26] = Toxicity in Swiss mouse assessed as systemic signs at 5 to 100 mg/kg, ip observed after 7 days; type: organism-based; settings: in vivo, 168 h, dose 5-100 mg/kg, time 7 day
# [27] = Toxicity in Swiss mouse assessed as abnormal appearance at 5 to 100 mg/kg, ip observed after 24 hrs; type: organism-based; settings: in vivo, dose 5-100 mg/kg
# [28] = Toxicity in Swiss mouse assessed as effect on behaviour at 5 to 100 mg/kg, ip observed after 7 days; type: organism-based; settings: in vivo, 168 h, dose 5-100 mg/kg, time 7 day
# In short: (§2)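 Male 6-week-old Swiss mice were acclimatized 5-7 days and randomised into seven groups of 3. Six groups got a single i.p. injection at 5, 10, 25, 50, 75 or 100 mg/kg; controls were uninjected. Mice were monitored over the first 24 h, then daily for 7 days, recording mortality and behaviour.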
# [29] = Toxicity in Swiss mouse assessed as death rate at 5 to 100 mg/kg, ip observed after 24 hrs; type: organism-based; settings: in vivo, dose 5-100 mg/kg, read-out: Activity
# In short: (§3)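 Male 6-week-old Swiss mice, acclimatized 5-7 days, randomized into seven groups of 3. Single intraperitoneal injection at 5, 10, 25, 50, 75 or 100 mg/kg; controls housed alike without injection. Mice were monitored over the first 24 h, then daily for 7 days, recording mortality and behaviour.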
# [30] = Toxicity in Swiss mouse assessed as abnormal behavior at 5 to 100 mg/kg, ip observed after 24 hrs; type: organism-based; settings: in vivo, dose 5-100 mg/kg; in short: as §2
# [31] = Cytotoxicity against human MET5A cells assessed as effect on cell morphology at 50 ug/ml measured upto 7 days by laser scanning confocal microscopy; type: cell-based; settings: 168 h, time <=7 day, dose 50 µg/ml
# In short: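 MeT-5A mesothelial cells, untreated or treated up to 50 μg/mL, were stained for actin cytoskeleton by immunofluorescence with DAPI-counterstained nuclei. Morphology was examined by laser scanning confocal microscopy on days 1, 3 and 7.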
# [32] = Toxicity in Swiss mouse assessed as effect on food consumption at 5 to 100 mg/kg, ip observed after 7 days; type: organism-based; settings: in vivo, 168 h, dose 5-100 mg/kg, time 7 day
# [33] = Toxicity in Swiss mouse assessed as effect on body weight at 5 to 100 mg/kg, ip observed after 7 days; type: organism-based; settings: in vivo, 168 h, dose 5-100 mg/kg, time 7 day
# [34] = Toxicity in Swiss mouse assessed as death rate at 5 to 100 mg/kg, ip observed after 7 days; type: organism-based; settings: in vivo, dose 5-100 mg/kg, time 7 day, read-out: Activity; in short: as §3
smiles,measurement,setting,value
NC(=O)c1ncn([C@@H]2O[C@H](CO)[C@@H](O)[C@H]2O)n1 [RIBAVIRIN],inhibition at 100 µM,MDA-MB-435 [1],50%
same,inhibition at 100 µM,SNB-75 [2],70%
same,IC50,Huh-7 [3],53.7 µM
same,IC50,IGROV-1 [4],16 µg/mL
same,inhibition at 100 µM,C6 [5],75%
same,IC50,A-431 [6],3.18 µM
same,inhibition at 100 µM,Caco-2 [7],60%
same,IC50,Caco-2 [8],34.5 µM
same,inhibition at 100 µM,B16-F10 [9],80%
same,inhibition at 100 µM,MDA-MB-231 [10],40%
same,IC50,IGROV-1 [11],25 µg/mL
same,IC50,DU-145 [12],> 100 µM
same,inhibition at 100 µM,DU-145 [13],50%
same,IC50,SK-OV-3 [14],10 µg/mL
same,inhibition at 100 µM,Huh-7 [15],60%
same,IC50,SNB-75 [16],18.5 µM
same,IC50,SK-OV-3 [17],10 µg/mL
same,inhibition at 100 µM,A-431 [18],70%
same,IC50,MDA-MB-231 [19],> 100 µM
same,IC50,IGROV-1 [20],21 µg/mL
same,Activity,[21],Non-Toxic
same,IC50,C6 [22],13.5 µM
same,IC50,B16-F10 [23],3.5 µM
same,IC50,MDA-MB-435 [24],38.3 µM
same,IC50,SK-OV-3 [25],9 µg/mL
NC(=O)c1n[nH]nc1[C@@H]1O[C@H](CO)[C@@H](O)[C@H]1O,inhibition at 100 µM,MDA-MB-435 [1],80%
same,inhibition at 100 µM,SNB-75 [2],70%
same,IC50,Huh-7 [3],22.2 µM
same,IC50,IGROV-1 [4],23.8 µg/mL
same,inhibition at 100 µM,C6 [5],85%
same,Activity,[26],Non-Toxic
same,IC50,A-431 [6],0.58 µM
same,Activity,[27],Non-Toxic
same,inhibition at 100 µM,Caco-2 [7],90%
same,Activity,[28],Non-Toxic
same,IC50,Caco-2 [8],8.05 µM
same,mortality at 24 h,[29],0%
same,inhibition at 100 µM,B16-F10 [9],80%
same,inhibition at 100 µM,MDA-MB-231 [10],80%
same,IC50,IGROV-1 [11],23 µg/mL
same,IC50,DU-145 [12],2.14 µM
same,inhibition at 100 µM,DU-145 [13],85%
same,Activity,[30],Non-Toxic
same,Activity,[31],Non-Toxic
same,IC50,SK-OV-3 [14],19 µg/mL
same,Activity,[32],Non-Toxic
same,inhibition at 100 µM,Huh-7 [15],60%
same,IC50,SNB-75 [16],9.38 µM
same,IC50,SK-OV-3 [17],25.5 µg/mL
same,inhibition at 100 µM,A-431 [18],80%
same,IC50,MDA-MB-231 [19],9.59 µM
same,Activity,[33],Non-Toxic
same,IC50,IGROV-1 [20],22.8 µg/mL
same,Activity,[21],Non-Toxic
same,mortality at 168 h,[34],0%
same,IC50,C6 [22],2.15 µM
same,IC50,B16-F10 [23],1.52 µM
same,IC50,MDA-MB-435 [24],1.9 µM
same,IC50,SK-OV-3 [25],24.5 µg/mL
